An excerpt weighted towards active compounds, which were near 0.41% of everything screened.
TNAP inh no acc: TNAP (human) inhibition, acceptor-free conditions | purified TNAP, CDP-star luminescence, 30 min | P05186 | inhibition, % at 20 µM | 200,000 tested, 0.26% active | AID 1012;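 active = tissue-nonspecific alkaline phosphatase inhibition above about 50% at 20 µM in the single-dose screen, limit read from the data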;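 also: 0% = DMSO negative control and 100% = EDTA positive control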
ABCB1 inh: inhibitors of human ABCB1 transporter, ABCG2 counter-screen; P08183; CCRF-Adr cells, JC-1 efflux, flow cytometry; inhibition, % at 6.6 µM; 190,000 tested, 0.067% active; AID 1326; in the data active = inhibition above about 40%;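 also: 0% = vehicle and 100% = reference inhibitor; higher value means more JC-1 retained so stronger ABCB1 efflux block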
TNAP act hi DEA: TNAP (human) activation, high acceptor; P05186; purified TNAP, CDP-star luminescence, 1 M DEA, 30 min; active compounds read high; 0 = EDTA background, 1 = DMSO-only activity; activation factor at 20 µM; 200,000 tested, under 10 active; AID 1136;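 active = activation factor at least 2 at 20 µM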
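Dosing: 20 µM single point. System: human TNAP. Amount: TNAP 1/800 final. Incubation: 30 min, room temperature. Read-out: TNAP activation factor scaled between EDTA and DMSO control wells. Signal: luminescence from CDP-star hydrolysis. Medium: 1 M DEA, pH 9.8, Mg2+, Zn2+. Control set: EDTA negative control, DMSO positive control.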
ABCG2 block: human ABCG2 inhibition, ABCB1 as counter-screen | IgMXP3 cells, JC-1 efflux, flow cytometry | inhibition, % at 6.6 µM | 190,000 tested, 0.1% active | AID 1325;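 active = inhibition above 80%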;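 also: 0% = DMSO and 100% = nicardipine control wells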
Target sequence (Q9UNQ0 whole entry, looked up): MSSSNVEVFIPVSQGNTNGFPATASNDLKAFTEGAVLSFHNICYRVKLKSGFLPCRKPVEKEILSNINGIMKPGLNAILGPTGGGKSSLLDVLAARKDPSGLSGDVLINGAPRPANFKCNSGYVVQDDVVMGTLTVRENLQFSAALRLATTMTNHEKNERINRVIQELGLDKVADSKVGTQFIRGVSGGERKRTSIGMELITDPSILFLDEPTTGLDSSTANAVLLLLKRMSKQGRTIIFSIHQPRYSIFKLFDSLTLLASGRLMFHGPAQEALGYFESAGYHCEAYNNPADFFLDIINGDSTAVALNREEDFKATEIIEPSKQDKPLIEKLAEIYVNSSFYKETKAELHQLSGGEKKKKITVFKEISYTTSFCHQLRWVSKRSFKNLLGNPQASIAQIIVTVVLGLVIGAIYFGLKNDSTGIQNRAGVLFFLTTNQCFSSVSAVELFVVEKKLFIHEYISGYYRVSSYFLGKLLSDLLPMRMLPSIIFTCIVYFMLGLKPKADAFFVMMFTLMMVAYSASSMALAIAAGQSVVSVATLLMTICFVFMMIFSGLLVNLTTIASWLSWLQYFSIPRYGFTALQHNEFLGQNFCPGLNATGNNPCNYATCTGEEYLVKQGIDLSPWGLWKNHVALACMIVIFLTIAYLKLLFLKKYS
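Assay system – ABCG2 IgMXP3 and barcoded ABCB1 CCRF-Adr cell mix · Input – 3 million cells/mL in well · Reagent – JC-1 fluorescent substrate · Compound – single test compound dose, 6.6 µM final · Timing – 10 min exposure at 25 °C with rotation, no wash · Detection – flow cytometry of retained JC-1 fluorescence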
TNAP inh hiacc: inhibitors of human TNAP at high phosphate acceptor concentration. purified TNAP, CDP-star luminescence, 1 M DEA. 200,000 tested, 0.03% active. inhibition, % at 20 µM. P05186;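 active = over 50% inhibition of tissue-nonspecific alkaline phosphatase at 20 µM in the single-dose screen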;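 also: plate controls were DMSO wells for no effect and EDTA-quenched wells as full inhibition for full effect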
Starred values were filed as active, the others as inactive.

O=c1[nH][nH]c(-c2ccccc2O)c1C(C[N+](=O)[O-])c1cccc(Cl)c1 (stereo not given) was read as TNAP inh no acc 48.7, ABCB1 inh 0.2, TNAP act hi DEA 0.6, ABCG2 block 0.6 and TNAP inh hiacc 42.3.
For Cc1cc(NC(=O)CSc2nncn2N)no1 the results were TNAP inh no acc -8.8, ABCB1 inh 0.9, TNAP act hi DEA 1, ABCG2 block -1.2 and TNAP inh hiacc -4.3.
Screening COc1ccc(/C=N/NC(=O)c2ccc(=O)n(C)c2)cc1OC returned TNAP inh no acc -6.3, ABCB1 inh 0.1, TNAP act hi DEA 1, ABCG2 block 6.2 and TNAP inh hiacc 3.0.
For COC(=O)c1ccccc1NC(=O)COC(=O)CSc1nnc(N)s1 the results were TNAP inh no acc -11.3, ABCB1 inh -0.8, TNAP act hi DEA 1, ABCG2 block -1.5 and TNAP inh hiacc -1.3.
`O=C(CSc1ncn[nH]1)NCCC(c1ccccc1)c1ccccc1` gave TNAP inh no acc 54.8*, ABCB1 inh 0.3, TNAP act hi DEA 0.5, ABCG2 block 0.7 and TNAP inh hiacc 50.9*.
CNC(=O)c1ccc(CNC(=O)OCc2ccccc2)cc1 was read as TNAP inh no acc -16.0, ABCB1 inh 0.2, TNAP act hi DEA 1.1, ABCG2 block 1.0 and TNAP inh hiacc -7.5.
For OCCN1CCN(CC(O)C(F)(F)F)CC1 (stereo not given) the results were TNAP inh no acc -6.2, ABCB1 inh 0.1, TNAP act hi DEA 1, ABCG2 block -0.8 and TNAP inh hiacc -1.7.
For O=c1[nH][nH]c(-c2ccccc2O)c1C(C[N+](=O)[O-])c1ccc(Cl)cc1Cl (stereo not given) the results were TNAP inh no acc 70.3*, ABCB1 inh 3.4, TNAP act hi DEA 0.5, ABCG2 block 2.5 and TNAP inh hiacc 49.5.
Screening COc1cc(C(c2c(C)[nH][nH]c2=O)c2c(C)[nH][nH]c2=O)ccc1OS(=O)(=O)c1ccc(C)cc1 returned TNAP inh no acc 12.4, ABCB1 inh -0.3, TNAP act hi DEA 0.5, ABCG2 block -1.1 and TNAP inh hiacc 50.8*.
`C[C@](N)(Cc1ccc(O)c(O)c1)C(=O)O` gave TNAP inh no acc 54.1*, ABCB1 inh -0.1, TNAP act hi DEA 1, ABCG2 block -0.6 and TNAP inh hiacc 4.9.
`CCn1ccnc1CN(C)Cc1cn[nH]c1-c1ccc(F)cc1F` gave TNAP inh no acc 85.4*, ABCB1 inh 0.6, TNAP act hi DEA 1, ABCG2 block 5.1 and TNAP inh hiacc -2.7.
For COc1ccc(/C=N/NC(=O)c2cc(-c3cccn3C)n[nH]2)cc1OC the results were TNAP inh no acc 94.2*, ABCB1 inh -3.3, TNAP act hi DEA 1, ABCG2 block -9.5 and TNAP inh hiacc 2.8.
`O=c1c2ccccc2nc(-c2ccc(F)cc2)n1NCc1ccccc1O` gave TNAP inh no acc -7.5, ABCB1 inh 0.5, TNAP act hi DEA 1, ABCG2 block 7.3 and TNAP inh hiacc 0.0.
For CCN1CCc2c(sc(NC(=O)c3ccc(S(=O)(=O)N4CCOCC4)cc3)c2C(N)=O)C1 the results were TNAP inh no acc -4.6, ABCB1 inh 0.4, TNAP act hi DEA 0.9, ABCG2 block 5.3 and TNAP inh hiacc 6.4.
`CCN1CCc2c(sc(NC(=O)Nc3ccc(Cl)c(Cl)c3)c2C(N)=O)C1` gave TNAP inh no acc -6.2, ABCB1 inh 39.4, TNAP act hi DEA 1, ABCG2 block 136.1* and TNAP inh hiacc 2.5.
Cc1ccn2cc(C34CC5CC(CC(C5)C3)C4)nc2c1 was read as TNAP inh no acc -9.7, ABCB1 inh 0.1, TNAP act hi DEA 1, ABCG2 block 0.9 and TNAP inh hiacc -0.4.
`C[C@@H]1O[C@@H](Oc2c(-c3cc(O)c(O)c(O)c3)oc3cc(O)cc(O)c3c2=O)[C@H](O)[C@H](O)[C@H]1O` gave TNAP inh no acc 51.5*, ABCB1 inh 0.3, TNAP act hi DEA 0.9, ABCG2 block 4.0 and TNAP inh hiacc 11.6.
Screening O=C(N/N=C/c1ccc(O)c(O)c1)c1cccc(S(=O)(=O)N2CCCCC2)c1 returned TNAP inh no acc 78.2*, ABCB1 inh -0.5, TNAP act hi DEA 0.8, ABCG2 block -2.7 and TNAP inh hiacc 18.5.
For CC(C)N=c1scc(-c2ccco2)n1/N=C/c1ccc(O)c(O)c1 the results were TNAP inh no acc 74.0*, ABCB1 inh -0.3, TNAP act hi DEA 0.8, ABCG2 block -1.2 and TNAP inh hiacc 21.3.
For COc1ccc(-c2[nH]ncc2CN(Cc2nccn2C)C(C)C)c(F)c1 the results were TNAP inh no acc 25.5, ABCB1 inh 0.2, TNAP act hi DEA 1, ABCG2 block 1.0 and TNAP inh hiacc -4.9.
Screening Cn1cccc1-c1cc(C(=O)N/N=C/c2cccc(O)c2)[nH]n1 returned TNAP inh no acc 95.8*, ABCB1 inh -0.7, TNAP act hi DEA 0.9, ABCG2 block -4.4 and TNAP inh hiacc 7.0.
`Cc1cc(NN)nc(NS(=O)(=O)c2ccc(Cl)cc2)n1` gave TNAP inh no acc -3.5, ABCB1 inh -0.2, TNAP act hi DEA 1, ABCG2 block 0.2 and TNAP inh hiacc -3.9.
Screening Cc1cc(C)cc(N(C(=O)c2cccs2)C2C=CS(=O)(=O)C2)c1 (stereo not given) returned TNAP inh no acc -21.8, ABCB1 inh -0.3, TNAP act hi DEA 1.1, ABCG2 block 4.0 and TNAP inh hiacc -6.2.
O=S(=O)(Nc1ccc(N=Nc2ccc(O)c3ccccc23)cc1)c1ccccc1 was read as TNAP inh no acc 53.3*, ABCB1 inh -0.3, TNAP act hi DEA 0.5, ABCG2 block -3.5 and TNAP inh hiacc 49.3.
`CCOc1cccc(/C=N/NC(=O)c2cc(-c3cccn3C)n[nH]2)c1O` gave TNAP inh no acc -170.2, ABCB1 inh -0.3, TNAP act hi DEA 1, ABCG2 block -0.5 and TNAP inh hiacc -2.3.
COc1ccc(S(=O)(=O)CCC(=O)Nc2cccc(OC)c2)cc1 was read as TNAP inh no acc -13.7, ABCB1 inh 0.6, TNAP act hi DEA 1, ABCG2 block 5.0 and TNAP inh hiacc -3.6.
Screening CCC1CCCCN1C(=O)COC(=O)c1n[nH]c2ccccc12 (stereo not given) returned TNAP inh no acc 56.4*, ABCB1 inh -0.3, TNAP act hi DEA 1, ABCG2 block 0.8 and TNAP inh hiacc -1.7.
COc1ccc(Cl)cc1NC(=S)NCCSc1ccc(C)cc1 was read as TNAP inh no acc -83.8, ABCB1 inh -0.1, TNAP act hi DEA 1, ABCG2 block 9.8 and TNAP inh hiacc -3.4.
Screening Fc1ccc(-c2[nH]ncc2-c2nnnn2-c2ccccc2)c(F)c1 returned TNAP inh no acc 84.3*, ABCB1 inh 0.1, TNAP act hi DEA 0.9, ABCG2 block 0.6 and TNAP inh hiacc 5.7.
For NS(=O)(=O)c1cccnc1Nc1cccc(Cl)c1Cl the results were TNAP inh no acc 28.9, ABCB1 inh 0.7, TNAP act hi DEA 0.5, ABCG2 block 12.6 and TNAP inh hiacc 50.3*.

Bioassay records as filed in PubChem.
